Results taken from ChEMBL document CHEMBL1138802, “New water-soluble sulfonylphosphoramidic acid derivatives of the COX-2 selective inhibitor cimicoxib. A novel approach to sulfonamide prodrugs” (J Med Chem, 2004).

Experiments:
[1] = target: T1, Prostaglandin G/H synthase 2 (Rattus norvegicus) (UniProt P35355); assay: Percentage inhibition of rat carrageenan-induced paw edema after iv administration at 3 mg/kg; format: functional, organism-based; set-up: dose 3 mg/kg
T1 sequence (whole entry): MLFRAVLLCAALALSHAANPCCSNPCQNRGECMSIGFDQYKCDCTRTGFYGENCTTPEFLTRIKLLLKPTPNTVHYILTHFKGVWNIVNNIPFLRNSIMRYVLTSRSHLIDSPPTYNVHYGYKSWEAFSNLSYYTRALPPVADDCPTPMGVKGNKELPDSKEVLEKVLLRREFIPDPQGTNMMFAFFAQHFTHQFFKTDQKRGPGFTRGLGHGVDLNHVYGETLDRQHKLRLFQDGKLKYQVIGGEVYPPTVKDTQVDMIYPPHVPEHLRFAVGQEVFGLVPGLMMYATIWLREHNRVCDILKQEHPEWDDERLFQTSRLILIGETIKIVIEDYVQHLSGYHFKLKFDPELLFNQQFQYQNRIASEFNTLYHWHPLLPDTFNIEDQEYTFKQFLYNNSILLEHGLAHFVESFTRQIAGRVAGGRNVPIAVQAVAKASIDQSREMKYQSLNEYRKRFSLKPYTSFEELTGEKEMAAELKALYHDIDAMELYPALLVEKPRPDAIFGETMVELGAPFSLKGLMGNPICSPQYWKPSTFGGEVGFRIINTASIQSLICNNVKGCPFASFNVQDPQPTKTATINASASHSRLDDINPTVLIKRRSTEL
Method in brief: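 Male Sprague–Dawley rats (150–175 g) were dosed iv at 3 mg/kg in PBS (1 mL/kg) 10 min before intraplantar injection of 0.1 mL 1% λ-carrageenan into the hindpaw. Paw volume was measured by water-displacement plethysmometry before and 1, 2, 3 and 4 h after treatment. % inhibition was calculated from the AUC of treated versus control animals.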

[2] = Volume of distribution after i.v. administration of 1 mg/kg to Dogs; format: ADME, organism-based, Canis lupus familiaris; set-up: dose 1 mg/kg, route intravenous; conditions: dog, in vivo, iv
Method in brief: (§1)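 Dogs received the water-soluble phosphoramidic acid prodrug iv at 1 mg/kg as a solution. Parameters (t1/2, AUC/dose in ng h/mL, Cl in mL/h/kg, Vd in mL/kg) were derived from plasma levels of the released parent sulfonamide and reported as mean ± deviation.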

[3] = Clearance after i.v. administration of 1 mg/kg to Dogs; format: ADME, organism-based, Canis lupus familiaris; set-up: dose 1 mg/kg, route intravenous; conditions: dog, in vivo, iv; method in brief: as §1
[4] = Area under curve after i.v. administration of 1 mg/kg to Dogs; format: ADME, organism-based, Canis lupus familiaris; set-up: dose 1 mg/kg, route intravenous; conditions: dog, in vivo, iv; method in brief: as §1
[5] = Half life after i.v. administration of 2 mg/kg to Dogs; format: ADME, organism-based, Canis lupus familiaris; set-up: dose 2 mg/kg, route intravenous; conditions: dog, in vivo, iv
Method in brief: (§2)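 Dogs received the parent sulfonamide iv at 2 mg/kg as a suspension. Parameters (t1/2, AUC/dose in ng h/mL, Cl in mL/h/kg, Vd in mL/kg) were derived from its plasma levels and reported as mean ± deviation.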

[6] = Area under curve after i.v. administration of 2 mg/kg to Dogs; format: ADME, organism-based, Canis lupus familiaris; set-up: dose 2 mg/kg, route intravenous; conditions: dog, in vivo, iv; method in brief: as §2
[7] = Clearance after i.v. administration of 2 mg/kg to Dogs; format: ADME, organism-based, Canis lupus familiaris; set-up: dose 2 mg/kg, route intravenous; conditions: dog, in vivo, iv; method in brief: as §2
[8] = Volume of distribution after i.v. administration of 2 mg/kg to Dogs; format: ADME, organism-based, Canis lupus familiaris; set-up: dose 2 mg/kg, route intravenous; conditions: dog, in vivo, iv; method in brief: as §2

inhibition [1]	Vd [2]	clearance [3]	AUC/dose [4]	half-life [5]	AUC/dose [6]	clearance [7]	Vd [8]	SMILES
32.6%	–	–	–	–	–	–	–	CCC(=O)NS(=O)(=O)c1ccc(-c2c(-c3ccccc3)noc2C)cc1
34.8%	1.86 L/kg	4.55 mL/min/kg	3641.1 ng·h/mL	4.9 h	–	–	–	COc1ccc(-c2c(Cl)ncn2-c2ccc(S(=O)(=O)NP(=O)(O)O)cc2)cc1F
34.8%	–	–	–	5 h	3253.4 ng·h/mL	4.87 mL/min/kg	2.12 L/kg	COc1ccc(-c2c(Cl)ncn2-c2ccc(S(N)(=O)=O)cc2)cc1F [CIMICOXIB]
